Experimental data: ChEMBL document CHEMBL3526066, “In vitro metabolism of 17-(dimethylaminoethylamino)-17-demethoxygeldanamycin in human liver microsomes” (Drug Metab Dispos, 2011)
Blank lines part the entries; values can stand above or below the compound they belong to.

Columns and labels:
[1] = target: Cytochrome P450 2C19 (Homo sapiens, UniProt P33261); assay: Drug level assessed as human recombinant CYP2C19-mediated oxidative metabolism treated with 1 uM 17-DMAG relative to CYP3A4; type: ADME; conditions: recombinant enzyme
Procedure, shortened: (§1)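 Recombinant human P450 (E. coli-expressed, coexpressed with cytochrome b5), 20 pmol per 200 µl incubation with 0.2 mg reduced β-NADPH and 3.3 mM MgCl2 in 0.1 M phosphate buffer pH 7.4. Preincubated at 37°C in a shaking water bath, then 1 µM 17-DMAG added. E. coli control microsomes lacking P450 cDNA served as negative control. Metabolite (M1–M4, M6) formation rates were read by LC-MS/MS MRM and expressed as percent of the CYP3A4 rate.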

[2] = test system: Liver microsome; assay: Drug level in human liver microsomes treated with 1 uM 17-DMAG by liquid chromatography-tandem mass spectrometry in presence of 1 uM tranylcypromine CYP2A6 inhibitor; type: ADME
Procedure, shortened: (§2)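 Pooled HLMs in 0.1 M phosphate buffer pH 7.4 with 1 mM β-NADPH, 3.3 mM MgCl2 and the selective inhibitor were preincubated 3 min at 37°C in a shaking water bath. 17-DMAG (1 µM final) was then added and incubated 20 min at 37°C, with parallel no-inhibitor controls. M1, M2, M3, M4 and M6 were quantified by LC-MS/MS MRM. Inhibition was taken as the ratio of metabolite formed with versus without inhibitor.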

[3] = test system: Liver microsome; assay: Drug level in human liver microsomes treated with 1 uM 17-DMAG by liquid chromatography-tandem mass spectrometry in presence of 10 uM diethyldithiocarbamate CYP2E1 inhibitor; type: ADME; procedure, shortened: as §2
[4] = test system: Liver microsome; assay: Retention time in human liver microsomes treated with 10 uM […] after 2 hrs by liquid chromatography-tandem mass spectrometry; type: ADME
Procedure, shortened: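 17-DMAG (10 µM initial) was incubated with HLMs (1 mg/ml) in 0.1 M phosphate buffer with 3.3 mM MgCl2 and 1 mM β-NADPH at 37°C for 2 h alongside negative controls, then quenched with ice-cold acetonitrile. Samples were run on a C18 column with a 0.1% formic acid/ammonium formate–acetonitrile gradient (10–90% B in 10 min) using MS full scan, MRM, EPI and MS3 scans.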

[5] = target: T1, Cytochrome P450 2C8 (Homo sapiens, UniProt P10632); assay: Drug level assessed as human recombinant CYP2C8-mediated oxidative metabolism treated with 1 uM 17-DMAG relative to CYP3A4; type: ADME; conditions: recombinant enzyme; procedure, shortened: as §1
T1 sequence (P10632 whole entry): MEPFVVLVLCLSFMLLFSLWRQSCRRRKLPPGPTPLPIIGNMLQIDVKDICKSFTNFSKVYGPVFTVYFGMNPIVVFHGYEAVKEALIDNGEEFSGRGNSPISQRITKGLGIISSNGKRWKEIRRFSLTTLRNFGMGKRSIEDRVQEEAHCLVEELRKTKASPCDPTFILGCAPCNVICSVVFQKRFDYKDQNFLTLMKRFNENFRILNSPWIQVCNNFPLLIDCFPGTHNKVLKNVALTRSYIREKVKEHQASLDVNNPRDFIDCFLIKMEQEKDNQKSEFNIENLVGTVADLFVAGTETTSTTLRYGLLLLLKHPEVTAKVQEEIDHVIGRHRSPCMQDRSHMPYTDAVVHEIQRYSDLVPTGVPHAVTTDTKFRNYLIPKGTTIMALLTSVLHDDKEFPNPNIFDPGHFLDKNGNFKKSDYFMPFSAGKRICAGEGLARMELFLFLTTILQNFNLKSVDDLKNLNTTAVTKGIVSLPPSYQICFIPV

[6] = target: Cytochrome P450 3A4 (Homo sapiens, UniProt P08684); assay: Drug level assessed as human recombinant CYP3A4-mediated oxidative metabolism treated with 1 uM 17-DMAG after 30 mins by liquid chromatography-tandem mass spectrometry; type: ADME; conditions: recombinant enzyme, 0.5 h; procedure, shortened: as §1
[7] = test system: Liver microsome; assay: Drug level in human liver microsomes treated with 1 uM 17-DMAG by liquid chromatography-tandem mass spectrometry in presence of 10 uM alpha-naphthoflavone CYP1A2 inhibitor; type: ADME; procedure, shortened: as §2
[8] = test system: Liver microsome; assay: Drug level in human liver microsomes treated with 1 uM 17-DMAG by liquid chromatography-tandem mass spectrometry in presence of 10 uM ticlopidine CYP2B6 inhibitor; type: ADME; procedure, shortened: as §2
[9] = test system: Liver microsome; assay: Drug level in human liver microsomes treated with 1 uM 17-DMAG by liquid chromatography-tandem mass spectrometry in presence of 1 uM quercetin CYP2C8 inhibitor; type: ADME; procedure, shortened: as §2
[10] = test system: Liver microsome; assay: Drug level in human liver microsomes treated with 1 uM 17-DMAGby liquid chromatography-tandem mass spectrometry in presence of 1 uM sulfaphenazole CYP2C9 inhibitor; type: ADME; procedure, shortened: as §2
[11] = target: Cytochrome P450 2D6 (Homo sapiens, UniProt P10635); assay: Drug level assessed as human recombinant CYP2D6-mediated oxidative metabolism treated with 1 uM 17-DMAG relative to CYP3A4; type: ADME; conditions: recombinant enzyme; procedure, shortened: as §1
[12] = test system: Liver microsome; assay: Drug level in human liver microsomes treated with 1 uM 17-DMAG by liquid chromatography-tandem mass spectrometry in presence of 1 uM quinidine CYP2D6 inhibitor; type: ADME; procedure, shortened: as §2
[13] = target: T2, Cytochrome P450 2A6 (Homo sapiens, UniProt P11509); assay: Drug level assessed as human recombinant CYP2A6-mediated oxidative metabolism treated with 1 uM 17-DMAG relative to CYP3A4; type: ADME; conditions: recombinant enzyme; procedure, shortened: as §1
T2 sequence (P11509 whole entry): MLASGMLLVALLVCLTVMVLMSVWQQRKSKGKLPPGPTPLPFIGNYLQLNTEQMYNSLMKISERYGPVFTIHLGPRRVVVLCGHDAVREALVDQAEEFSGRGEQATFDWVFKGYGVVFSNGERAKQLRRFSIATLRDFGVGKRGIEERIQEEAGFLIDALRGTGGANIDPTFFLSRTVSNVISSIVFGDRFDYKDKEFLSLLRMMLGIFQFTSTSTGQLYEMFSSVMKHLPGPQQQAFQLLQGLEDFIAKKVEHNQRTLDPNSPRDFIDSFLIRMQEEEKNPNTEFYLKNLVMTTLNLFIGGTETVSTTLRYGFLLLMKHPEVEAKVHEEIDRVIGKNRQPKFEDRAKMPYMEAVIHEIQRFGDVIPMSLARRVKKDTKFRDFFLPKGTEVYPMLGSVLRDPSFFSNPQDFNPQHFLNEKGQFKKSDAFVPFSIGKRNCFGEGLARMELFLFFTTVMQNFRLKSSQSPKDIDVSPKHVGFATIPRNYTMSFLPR

[14] = target: T3, Cytochrome P450 1A2 (Homo sapiens, UniProt P05177); assay: Drug level assessed as human recombinant CYP1A2-mediated oxidative metabolism treated with 1 uM 17-DMAG relative to CYP3A4; type: ADME; conditions: recombinant enzyme; procedure, shortened: as §1
T3 sequence (P05177 whole entry): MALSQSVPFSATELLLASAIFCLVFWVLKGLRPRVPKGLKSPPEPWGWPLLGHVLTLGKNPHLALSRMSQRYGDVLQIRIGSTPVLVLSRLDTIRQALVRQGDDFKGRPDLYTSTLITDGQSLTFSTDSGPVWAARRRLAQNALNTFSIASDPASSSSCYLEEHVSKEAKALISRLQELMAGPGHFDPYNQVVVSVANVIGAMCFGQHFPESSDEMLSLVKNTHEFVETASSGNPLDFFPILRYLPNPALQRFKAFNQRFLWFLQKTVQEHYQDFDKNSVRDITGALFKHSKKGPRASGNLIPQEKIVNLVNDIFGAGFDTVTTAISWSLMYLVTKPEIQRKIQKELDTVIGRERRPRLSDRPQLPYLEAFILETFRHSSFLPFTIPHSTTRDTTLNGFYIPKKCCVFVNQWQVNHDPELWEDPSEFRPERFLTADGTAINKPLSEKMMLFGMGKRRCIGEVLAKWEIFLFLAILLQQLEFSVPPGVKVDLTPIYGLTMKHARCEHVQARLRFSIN

[15] = Terminal half life in human; type: ADME, organism-based; conditions: in vivo, read-out: beta t1/2 (converted)
[16] = test system: Liver microsome; assay: Drug metabolism in human liver microsomes assessed as (4E,6Z,8S,9S,10E,12S,13R,14S,16R)-19-(2-(dimethylamino)ethylamino)-13-hydroxy-10-(hydroxymethyl)-8,14-dimethoxy-4,12,16-trimethyl-3,20,22-trioxo-2-azabicyclo[16.3.1]docosa-1(21),4,6,10,18-pentaen-9-yl carbamate formation at 37 degC in presence of reduced GSH by liquid chromatography-tandem mass spectrometry; type: ADME; conditions: read-out: Km(app)
[17] = test system: Liver microsome; assay: Drug metabolism in human liver microsomes assessed as (4E,6Z,8S,9S,10E,12S,13R,14S,16R)-19-(2-(dimethylamino)ethylamino)-13,14-dihydroxy-8-methoxy-4,10,12,16-tetramethyl-3,20,22-trioxo-2-azabicyclo[16.3.1]docosa-1(21),4,6,10,18-pentaen-9-yl carbamate formation at 37 degC in presence of reduced GSH by liquid chromatography-tandem mass spectrometry; type: ADME; conditions: read-out: Km(app)
[18] = target: T4, Cytochrome P450 2B6 (Homo sapiens, UniProt P20813); assay: Drug metabolism assessed as human recombinant CYP2B6-mediated oxidative metabolism at 1 uM by liquid chromatography-tandem mass spectrometry; type: ADME; conditions: recombinant enzyme
T4 sequence (P20813 whole entry): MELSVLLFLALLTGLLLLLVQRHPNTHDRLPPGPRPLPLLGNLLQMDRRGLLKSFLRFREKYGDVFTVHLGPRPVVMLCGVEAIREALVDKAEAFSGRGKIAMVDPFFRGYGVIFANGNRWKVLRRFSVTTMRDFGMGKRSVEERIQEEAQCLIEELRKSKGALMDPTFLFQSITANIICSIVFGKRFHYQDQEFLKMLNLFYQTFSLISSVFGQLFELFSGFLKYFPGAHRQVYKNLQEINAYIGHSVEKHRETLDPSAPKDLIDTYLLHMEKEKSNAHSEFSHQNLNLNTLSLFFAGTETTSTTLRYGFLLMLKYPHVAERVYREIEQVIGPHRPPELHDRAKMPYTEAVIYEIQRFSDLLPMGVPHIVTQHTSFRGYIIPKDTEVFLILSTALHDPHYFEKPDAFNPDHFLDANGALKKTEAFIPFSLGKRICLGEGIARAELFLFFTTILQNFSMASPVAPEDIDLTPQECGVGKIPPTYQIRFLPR

[19] = test system: Liver microsome; assay: Metabolic stability in human liver microsomes at 5 uM by liquid chromatography-tandem mass spectrometry; type: ADME
Procedure, shortened: (§3)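 Pooled human liver microsomes (1 mg/ml) were incubated at 37°C with substrate (5 µM final), 1 mM β-NADPH and 3.3 mM MgCl2 in 0.1 M phosphate buffer, with or without 5 mM reduced GSH. Aliquots were taken from 1 to 120 min and quenched in ice-cold acetonitrile containing internal standard. LC-MS/MS peak-area ratios to internal standard were normalised to the 1-min sample.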

[20] = target: Cytochrome P450 2E1 (Homo sapiens, UniProt P05181); assay: Drug metabolism assessed as human recombinant CYP2E1-mediated oxidative metabolism at 1 uM by liquid chromatography-tandem mass spectrometry; type: ADME; conditions: recombinant enzyme
[21] = test system: Liver microsome; assay: Drug metabolism in human liver microsomes assessed as (4E,6Z,8S,9S,10E,12S,13R,14S,16R)-19-(2-(dimethylamino)ethylamino)-8,13-dihydroxy-14-methoxy-4,10,12,16-tetramethyl-3,20,22-trioxo-2-azabicyclo[16.3.1]docosa-1(21),4,6,10,18-pentaen-9-yl carbamate formation at 1 uM 17-DMAG by liquid chromatography-tandem mass spectrometry in presence of 1 uM ketoconazole CYP3A inhibitor; type: ADME
[22] = Drug metabolism in human liver microsomes assessed as stability after 2 hrs relative to control by liquid chromatography-tandem mass spectrometry; type: ADME; conditions: read-out: Stability; procedure, shortened: as §3
[23] = Total clearance in human; type: ADME, organism-based; conditions: in vivo
[24] = target: Cytochrome P450 3A5 (Homo sapiens, UniProt P20815); assay: Drug metabolism assessed as human recombinant CYP3A5-mediated (4E,6Z,8S,9S,10E,12S,13R,14S,16R)-19-(2-(dimethylamino)ethylamino)-13-hydroxy-8,14-dimethoxy-4,10,12,16-tetramethyl-3,20,22-trioxo-2-azabicyclo[16.3.1]docosa-1(21),4,6,10,18-pentaen-9-yl carbamate formation at 1 uM relative to CYP3A4; type: ADME; conditions: recombinant enzyme
[25] = target: Cytochrome P450 2C9 (Homo sapiens, UniProt P11712); assay: Drug metabolism assessed as human recombinant CYP2C9-mediated oxidative metabolism at 1 uM by liquid chromatography-tandem mass spectrometry; type: ADME; conditions: recombinant enzyme
Chain of Cytochrome P450 2C9 (P11712 whole entry): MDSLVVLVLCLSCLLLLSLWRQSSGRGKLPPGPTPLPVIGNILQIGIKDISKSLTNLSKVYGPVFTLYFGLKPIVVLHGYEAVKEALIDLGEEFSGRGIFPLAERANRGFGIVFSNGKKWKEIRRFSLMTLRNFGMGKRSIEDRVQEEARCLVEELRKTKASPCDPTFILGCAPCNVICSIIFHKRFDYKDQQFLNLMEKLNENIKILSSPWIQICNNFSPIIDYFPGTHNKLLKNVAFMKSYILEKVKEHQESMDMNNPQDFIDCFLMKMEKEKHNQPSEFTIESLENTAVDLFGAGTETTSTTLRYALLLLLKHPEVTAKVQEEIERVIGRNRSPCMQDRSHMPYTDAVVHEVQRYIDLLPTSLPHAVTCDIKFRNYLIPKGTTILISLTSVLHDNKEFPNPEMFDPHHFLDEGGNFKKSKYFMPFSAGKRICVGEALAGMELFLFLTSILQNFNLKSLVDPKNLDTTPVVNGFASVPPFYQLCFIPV

Chain of Cytochrome P450 2E1 (P05181 whole entry): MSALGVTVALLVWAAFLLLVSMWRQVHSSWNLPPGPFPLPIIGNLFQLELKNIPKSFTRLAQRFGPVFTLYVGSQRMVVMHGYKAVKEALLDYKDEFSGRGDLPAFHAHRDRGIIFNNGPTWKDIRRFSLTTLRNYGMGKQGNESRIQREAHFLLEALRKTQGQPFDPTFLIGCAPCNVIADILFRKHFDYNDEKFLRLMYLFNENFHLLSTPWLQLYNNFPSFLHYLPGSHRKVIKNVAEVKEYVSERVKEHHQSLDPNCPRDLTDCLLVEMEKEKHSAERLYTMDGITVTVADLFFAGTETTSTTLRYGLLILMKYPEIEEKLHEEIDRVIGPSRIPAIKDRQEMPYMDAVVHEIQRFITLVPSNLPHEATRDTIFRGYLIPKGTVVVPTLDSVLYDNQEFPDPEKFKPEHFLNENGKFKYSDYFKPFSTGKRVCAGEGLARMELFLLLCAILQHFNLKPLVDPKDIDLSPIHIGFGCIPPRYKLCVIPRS
Chain of Cytochrome P450 2D6 (P10635 whole entry): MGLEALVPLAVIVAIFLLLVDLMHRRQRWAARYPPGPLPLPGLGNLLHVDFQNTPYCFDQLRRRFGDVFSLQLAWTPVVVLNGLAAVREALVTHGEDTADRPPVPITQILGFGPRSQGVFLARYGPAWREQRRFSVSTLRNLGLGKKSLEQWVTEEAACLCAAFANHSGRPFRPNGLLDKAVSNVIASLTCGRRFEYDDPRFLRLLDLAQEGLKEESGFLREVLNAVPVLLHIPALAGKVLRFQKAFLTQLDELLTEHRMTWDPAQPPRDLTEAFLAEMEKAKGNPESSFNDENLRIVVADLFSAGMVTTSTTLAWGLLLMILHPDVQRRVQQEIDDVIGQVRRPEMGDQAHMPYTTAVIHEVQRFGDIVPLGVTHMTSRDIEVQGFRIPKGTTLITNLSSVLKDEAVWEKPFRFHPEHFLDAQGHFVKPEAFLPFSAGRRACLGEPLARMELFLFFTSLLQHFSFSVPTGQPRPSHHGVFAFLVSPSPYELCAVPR
Chain of Cytochrome P450 3A5 (P20815 whole entry): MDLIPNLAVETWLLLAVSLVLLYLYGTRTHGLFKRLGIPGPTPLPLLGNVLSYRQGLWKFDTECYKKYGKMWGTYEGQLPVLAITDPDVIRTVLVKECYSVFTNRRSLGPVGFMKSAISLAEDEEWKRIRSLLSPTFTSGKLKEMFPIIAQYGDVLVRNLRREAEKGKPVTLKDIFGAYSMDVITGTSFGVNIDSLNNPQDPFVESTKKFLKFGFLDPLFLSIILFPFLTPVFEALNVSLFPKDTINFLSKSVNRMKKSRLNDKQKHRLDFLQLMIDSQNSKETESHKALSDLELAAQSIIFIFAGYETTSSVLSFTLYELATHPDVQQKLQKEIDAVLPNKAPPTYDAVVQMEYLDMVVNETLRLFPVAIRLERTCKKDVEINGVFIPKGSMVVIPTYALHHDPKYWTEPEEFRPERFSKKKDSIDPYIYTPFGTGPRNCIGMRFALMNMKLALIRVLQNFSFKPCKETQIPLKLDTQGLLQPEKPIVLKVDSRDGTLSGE
Chain of Cytochrome P450 3A4 (P08684 whole entry): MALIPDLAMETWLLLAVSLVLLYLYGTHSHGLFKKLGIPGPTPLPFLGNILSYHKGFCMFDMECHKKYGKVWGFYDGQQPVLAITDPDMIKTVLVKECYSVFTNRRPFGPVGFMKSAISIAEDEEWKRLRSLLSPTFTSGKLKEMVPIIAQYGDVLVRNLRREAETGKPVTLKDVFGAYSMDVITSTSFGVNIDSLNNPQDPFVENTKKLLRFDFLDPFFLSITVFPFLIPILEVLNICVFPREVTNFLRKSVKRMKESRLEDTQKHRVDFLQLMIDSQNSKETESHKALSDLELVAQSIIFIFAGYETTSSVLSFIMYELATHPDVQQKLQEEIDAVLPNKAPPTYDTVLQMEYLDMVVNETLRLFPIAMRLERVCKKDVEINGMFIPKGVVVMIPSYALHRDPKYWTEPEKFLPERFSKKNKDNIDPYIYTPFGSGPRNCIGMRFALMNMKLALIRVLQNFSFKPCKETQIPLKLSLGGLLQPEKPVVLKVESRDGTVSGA
Chain of Cytochrome P450 2C19 (P33261 whole entry): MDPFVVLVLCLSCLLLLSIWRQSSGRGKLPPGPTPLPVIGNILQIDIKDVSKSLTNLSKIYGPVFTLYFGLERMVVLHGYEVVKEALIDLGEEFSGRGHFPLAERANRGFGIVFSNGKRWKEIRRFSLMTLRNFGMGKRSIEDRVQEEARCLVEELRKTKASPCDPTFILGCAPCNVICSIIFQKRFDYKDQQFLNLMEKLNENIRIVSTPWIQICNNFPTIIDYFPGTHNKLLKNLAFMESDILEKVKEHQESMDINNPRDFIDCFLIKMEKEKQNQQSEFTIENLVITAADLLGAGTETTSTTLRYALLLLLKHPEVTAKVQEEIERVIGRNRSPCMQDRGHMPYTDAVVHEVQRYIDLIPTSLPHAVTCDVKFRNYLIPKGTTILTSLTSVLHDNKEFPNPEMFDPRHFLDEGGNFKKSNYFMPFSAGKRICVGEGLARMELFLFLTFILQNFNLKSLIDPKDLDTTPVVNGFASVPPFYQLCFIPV

- Drug metabolism [1]: metabolite_detected
- Drug metabolism [2]: metabolite_detected
- Drug metabolism [3]: metabolite_detected
- Retention_time [4]: 6.8 min
- Drug metabolism [5]: metabolite_detected
- Drug metabolism [6]: metabolite_detected
- Drug metabolism [7]: metabolite_detected
- Drug metabolism [8]: metabolite_detected
- Drug metabolism [9]: metabolite_detected
- Drug metabolism [10]: metabolite_detected
- Drug metabolism [11]: metabolite_detected
- Drug metabolism [12]: metabolite_detected
- Drug metabolism [13]: metabolite_detected
- Drug metabolism [14]: metabolite_detected
SMILES: CO[C@H]1/C=C\C=C(/C)C(=O)NC2=CC(=O)C(NC(O)CN(C)C)=C(C[C@@H](CO)C[C@H](OC)[C@H](O)[C@@H](CO)/C=C(\C)[C@@H]1OC(N)=O)C2=O (stereo not given in full)

SMILES: CO[C@H]1/C=C\C=C(/C)C(=O)NC2=CC(=O)C(NCCN(C)C)=C(C[C@@H](C)C[C@H](OC)[C@H](O)[C@@H](C)/C=C(\C)[C@@H]1OC(N)=O)C2=O (stereo in doubt) [ALVESPIMYCIN]
- half-life [15]: 16 h
- Km [16]: 6.61 µM
- Km [17]: 7.83 µM
- Drug metabolism [18]: metabolite_not_detected
- Stability [19]: Stable
- Drug metabolism [20]: metabolite_not_detected
- Drug metabolism [21]: metabolite_not_detected
- remaining at 2 h [22]: 24%
- clearance [23]: 123 mL/min
- Drug metabolism [24]: metabolite_not_detected
- Drug metabolism [25]: metabolite_not_detected
